In ChEMBL document CHEMBL1681688, “Design and evaluation of a 2-(2,3,6-trifluorophenyl)acetamide derivative as an agonist of the GPR119 receptor” (Bioorg Med Chem Lett, 2011):

Legend:
[1] = biological target: T1, Glucose-dependent insulinotropic receptor (Homo sapiens, UniProt Q8TDV5); test: Agonist activity against human GPR119 receptor expressed in HEK293 cells assessed as beta-lactamase production by cAMP response element assay; format: functional, cell-based
T1 sequence (Q8TDV5 whole entry): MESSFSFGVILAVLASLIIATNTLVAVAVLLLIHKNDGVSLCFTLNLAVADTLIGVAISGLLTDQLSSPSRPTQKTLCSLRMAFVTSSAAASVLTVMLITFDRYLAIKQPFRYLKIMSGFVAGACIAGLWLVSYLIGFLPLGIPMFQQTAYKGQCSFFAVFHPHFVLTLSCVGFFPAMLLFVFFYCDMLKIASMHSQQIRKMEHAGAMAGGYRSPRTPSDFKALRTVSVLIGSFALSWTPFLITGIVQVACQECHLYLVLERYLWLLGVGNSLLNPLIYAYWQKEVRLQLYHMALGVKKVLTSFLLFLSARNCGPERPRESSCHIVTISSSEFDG

[2] = biological target: T2, Glucose-dependent insulinotropic receptor (Homo sapiens) (UniProt Q8TDV5); test: Intrinsic activity against human GPR119 receptor expressed in HEK293 cells assessed as beta-lactamase production by cAMP response element assay; format: functional, cell-based
T2 sequence (whole entry): T1 sequence (Q8TDV5 whole entry)
In short: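 Human recombinant cell-based cAMP functional assay, read as intrinsic activity. The number of runs varies by compound, with SD reported where n >2.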

[3] = Intrinsic clearance in human liver microsomes; format: ADME, Microsome
[4] = Lipophilicity, log D of the compound; format: physicochemical; conditions: octanol/water

EC50 [1] [nM] | Intrinsic activity [2] [%] | CLint scaled [3] [mL/min/kg] | logD [4] | SMILES
80 | 107 | 42.4 | 3.4 | CC1(OC(=O)N2CCC([C@H](F)CNC(=O)Cc3c(F)ccc(F)c3F)CC2)CC1
13 | 87 | 230 |  | CC(CNC(=O)Cc1c(F)ccc(F)c1F)C1CCN(C(=O)OC(C)(C)C)CC1 (stereo not drawn)
267 | 72 | > 270 |  | CC(CNC(=O)Cc1ccc(-n2cnnn2)cc1)C1CCN(C(=O)OC(C)(C)C)CC1 (stereo not drawn)
32 | 88 | 205 | 4 | CC(C)OC(=O)N1CCC(C(C)CNC(=O)Cc2c(F)ccc(F)c2F)CC1 (stereo not drawn)
1380 | 100 | 63.8 | 3.4 | CC1(OC(=O)N2CCC([C@@H](F)CNC(=O)Cc3c(F)ccc(F)c3F)CC2)CC1
868 | 111 |  | 3.5 | CC1(OC(=O)N2CCC(CCNC(=O)Cc3c(F)ccc(F)c3F)CC2)CC1
44 | 124 | > 300 | 3.9 | C[C@H](CNC(=O)Cc1c(F)ccc(F)c1F)C1CCN(C(=O)OC2(C)CC2)CC1
120 | 101 |  | 3.9 | CC(CNC(=O)Cc1c(F)cccc1F)C1CCN(C(=O)OC(C)(C)C)CC1 (stereo not drawn)
409 | 68 |  | 3.4 | CC(C)OC(=O)N1CCC(CCNC(=O)Cc2c(F)ccc(F)c2F)CC1
236 | 97 | 187 | 3.9 | C[C@@H](CNC(=O)Cc1c(F)ccc(F)c1F)C1CCN(C(=O)OC2(C)CC2)CC1
5980 | 100 | 247 |  | CC(CNC(=O)Cc1ccccc1)C1CCN(C(=O)OC(C)(C)C)CC1 (stereo not drawn)
75 | 107 | > 300 |  | CC(CNC(=O)Cc1cccc(F)c1F)C1CCN(C(=O)OC(C)(C)C)CC1 (stereo not drawn)
340 | 102 | > 300 |  | CC(CNC(=O)Cc1cccc(F)c1)C1CCN(C(=O)OC(C)(C)C)CC1 (stereo not drawn)
884 | 47 | 136 |  | CC(CNC(=O)Cc1ccc(S(C)(=O)=O)cc1)C1CCN(C(=O)OC(C)(C)C)CC1 (stereo not drawn)
78 | 104 | > 300 |  | CC(CNC(=O)Cc1cc(F)ccc1F)C1CCN(C(=O)OC(C)(C)C)CC1 (stereo not drawn)
808 | 97 | > 300 |  | CC(CNC(=O)Cc1ccccc1F)C1CCN(C(=O)OC(C)(C)C)CC1 (stereo not drawn)
